Results published in ChEMBL document CHEMBL5058577, “EUbOPEN Chemogenomics Library 2 (Multiplex)” (2022).

Test system: Fibroblast
Assay: Multiplex assay against human fibroblast
Type: toxicity, cell-based
Procedure, shortened: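 Cells were classed with CellPathfinder machine-learning gating, first as Hoechst high-intensity objects or normal cells, then (normal cells) as healthy, pyknosed or fragmented nuclei, and finally (pyknosed cells) as mitotic or apoptotic. Staining of live cells at seeding used Hoechst33342, BioTracker Green Microtubule Cytoskeleton Dye, MitoTracker Red and Annexin V Alexa Fluor 680, with imaging on a CQ1 microscope at 37°C and 5% CO2 after compound addition. Tubulin, mitochondrial-mass and membrane-permeability phenotypes are per cents of healthy-nucleus cells.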

[1] = 12 h, 1 µM, compound concentration 1 uM, replicate 1
[2] = 12 h, 1 µM, compound concentration 1 uM, replicate 2
[3] = 12 h, 10 µM, compound concentration 10 uM, replicate 1
[4] = 12 h, 10 µM, compound concentration 10 uM, replicate 2
[5] = 24 h, 1 µM, compound concentration 1 uM, replicate 1
[6] = 24 h, 1 µM, compound concentration 1 uM, replicate 2
[7] = 24 h, 10 µM, compound concentration 10 uM, replicate 1
[8] = 24 h, 10 µM, compound concentration 10 uM, replicate 2
[9] = 48 h, 1 µM, compound concentration 1 uM, replicate 1
[10] = 48 h, 1 µM, compound concentration 1 uM, replicate 2
[11] = 48 h, 10 µM, compound concentration 10 uM, replicate 1
[12] = 48 h, 10 µM, compound concentration 10 uM, replicate 2

O=C1[C@H](Cc2ccc(O)cc2)N2C(=O)CCN(C(=O)NCc3ccccc3)[C@H]2CN1Cc1cccc2ccccc12
Population Apoptotic (%) [1]: 32% | Population Fragmented Nuclei (%) [1]: 18% | Population Healthy Nuclei (%) [1]: 57% | Population Hoechst High Intensity Objects (%) [1]: 3% | Population Membrane Permeable-Phenotype (%) [1]: 0% | Population Mitochondria Different-Phenotype (%) [1]: 11% | Population Mitotic Cells (%) [1]: 67% | Population Normal (%) [1]: 96% | Population Pyknosed Nuclei (%) [1]: 24% | Population Tubulin-Different-Phenotype (%) [1]: 47% | Total Cell Count [1]: 160 | Population Apoptotic (%) [2]: 30% | Population Fragmented Nuclei (%) [2]: 27% | Population Healthy Nuclei (%) [2]: 45% | Population Hoechst High Intensity Objects (%) [2]: 2% | Population Membrane Permeable-Phenotype (%) [2]: 5% | Population Mitochondria Different-Phenotype (%) [2]: 13% | Population Mitotic Cells (%) [2]: 69% | Population Normal (%) [2]: 97% | Population Pyknosed Nuclei (%) [2]: 26% | Population Tubulin-Different-Phenotype (%) [2]: 58% | Total Cell Count [2]: 152 | Population Apoptotic (%) [3]: 35% | Population Fragmented Nuclei (%) [3]: 18% | Population Healthy Nuclei (%) [3]: 58% | Population Hoechst High Intensity Objects (%) [3]: 8% | Population Membrane Permeable-Phenotype (%) [3]: 0% | Population Mitochondria Different-Phenotype (%) [3]: 24% | Population Mitotic Cells (%) [3]: 64% | Population Normal (%) [3]: 91% | Population Pyknosed Nuclei (%) [3]: 23% | Population Tubulin-Different-Phenotype (%) [3]: 84% | Total Cell Count [3]: 146 | Population Apoptotic (%) [4]: 45% | Population Fragmented Nuclei (%) [4]: 23% | Population Healthy Nuclei (%) [4]: 45% | Population Hoechst High Intensity Objects (%) [4]: 9% | Population Membrane Permeable-Phenotype (%) [4]: 8% | Population Mitochondria Different-Phenotype (%) [4]: 15% | Population Mitotic Cells (%) [4]: 55% | Population Normal (%) [4]: 90% | Population Pyknosed Nuclei (%) [4]: 30% | Population Tubulin-Different-Phenotype (%) [4]: 83% | Total Cell Count [4]: 144 | Population Apoptotic (%) [5]: 42% | Population Fragmented Nuclei (%) [5]: 16% | Population Healthy Nuclei (%) [5]: 62% | Population Hoechst High Intensity Objects (%) [5]: 3% | Population Membrane Permeable-Phenotype (%) [5]: 3% | Population Mitochondria Different-Phenotype (%) [5]: 7% | Population Mitotic Cells (%) [5]: 57% | Population Normal (%) [5]: 96% | Population Pyknosed Nuclei (%) [5]: 21% | Population Tubulin-Different-Phenotype (%) [5]: 49% | Total Cell Count [5]: 158 | Population Apoptotic (%) [6]: 28% | Population Fragmented Nuclei (%) [6]: 30% | Population Healthy Nuclei (%) [6]: 47% | Population Hoechst High Intensity Objects (%) [6]: 2% | Population Membrane Permeable-Phenotype (%) [6]: 7% | Population Mitochondria Different-Phenotype (%) [6]: 8% | Population Mitotic Cells (%) [6]: 71% | Population Normal (%) [6]: 97% | Population Pyknosed Nuclei (%) [6]: 22% | Population Tubulin-Different-Phenotype (%) [6]: 58% | Total Cell Count [6]: 147 | Population Apoptotic (%) [7]: 44% | Population Fragmented Nuclei (%) [7]: 15% | Population Healthy Nuclei (%) [7]: 62% | Population Hoechst High Intensity Objects (%) [7]: 10% | Population Membrane Permeable-Phenotype (%) [7]: 1% | Population Mitochondria Different-Phenotype (%) [7]: 44% | Population Mitotic Cells (%) [7]: 55% | Population Normal (%) [7]: 89% | Population Pyknosed Nuclei (%) [7]: 21% | Population Tubulin-Different-Phenotype (%) [7]: 83% | Total Cell Count [7]: 141 | Population Apoptotic (%) [8]: 64% | Population Fragmented Nuclei (%) [8]: 25% | Population Healthy Nuclei (%) [8]: 47% | Population Hoechst High Intensity Objects (%) [8]: 7% | Population Membrane Permeable-Phenotype (%) [8]: 13% | Population Mitochondria Different-Phenotype (%) [8]: 21% | Population Mitotic Cells (%) [8]: 35% | Population Normal (%) [8]: 92% | Population Pyknosed Nuclei (%) [8]: 26% | Total Cell Count [8]: 137 | Population Apoptotic (%) [9]: 62% | Population Fragmented Nuclei (%) [9]: 22% | Population Healthy Nuclei (%) [9]: 59% | Population Hoechst High Intensity Objects (%) [9]: 7% | Population Membrane Permeable-Phenotype (%) [9]: 2% | Population Mitochondria Different-Phenotype (%) [9]: 7% | Population Mitotic Cells (%) [9]: 37% | Population Normal (%) [9]: 92% | Population Pyknosed Nuclei (%) [9]: 17% | Population Tubulin-Different-Phenotype (%) [9]: 54% | Total Cell Count [9]: 164 | Population Apoptotic (%) [10]: 54% | Population Fragmented Nuclei (%) [10]: 37% | Population Healthy Nuclei (%) [10]: 45% | Population Hoechst High Intensity Objects (%) [10]: 5% | Population Membrane Permeable-Phenotype (%) [10]: 5% | Population Mitochondria Different-Phenotype (%) [10]: 6% | Population Mitotic Cells (%) [10]: 45% | Population Normal (%) [10]: 94% | Population Tubulin-Different-Phenotype (%) [10]: 48% | Total Cell Count [10]: 135 | Population Apoptotic (%) [11]: 85% | Population Fragmented Nuclei (%) [11]: 21% | Population Healthy Nuclei (%) [11]: 58% | Population Hoechst High Intensity Objects (%) [11]: 15% | Population Membrane Permeable-Phenotype (%) [11]: 0% | Population Mitochondria Different-Phenotype (%) [11]: 50% | Population Mitotic Cells (%) [11]: 14% | Population Normal (%) [11]: 84% | Population Pyknosed Nuclei (%) [11]: 20% | Population Tubulin-Different-Phenotype (%) [11]: 85% | Total Cell Count [11]: 124 | Population Apoptotic (%) [12]: 66% | Population Fragmented Nuclei (%) [12]: 32% | Population Healthy Nuclei (%) [12]: 53% | Population Hoechst High Intensity Objects (%) [12]: 10% | Population Membrane Permeable-Phenotype (%) [12]: 5% | Population Mitochondria Different-Phenotype (%) [12]: 38% | Population Mitotic Cells (%) [12]: 33% | Population Normal (%) [12]: 89% | Population Pyknosed Nuclei (%) [12]: 14% | Population Tubulin-Different-Phenotype (%) [12]: 94% | Total Cell Count [12]: 119
